One test deals with SF-295. The test can be described thus: Anticancer activity against human SF-295 cells assessed as cell growth inhibition. It counts as functional, cell-based. Conditions: dose 1-100 µM, DDE = dose-dependent effect.
The subject of the next test is SK-MEL-2. Put plainly: Anticancer activity against human SK-MEL-2 cells assessed as cell growth inhibition. It counts as functional, cell-based. Conditions: dose 1-100 µM, DDE = dose-dependent effect.
The subject of another test is EKVX. Put plainly: Anticancer activity against human EKVX cells assessed as cell growth inhibition. Conditions: dose 1-100 µM, DDE = dose-dependent effect. The format is functional, cell-based.
For test [1], the target named is Muscarinic acetylcholine receptor M3 (Homo sapiens) (UniProt P20309). Put plainly: Binding affinity to M3 receptor (unknown origin) at 10000 nM by radioligand displacement assay relative to control. In general terms: Displacement assays read how much labelled ligand stays bound in the presence of the test substance.
Muscarinic acetylcholine receptor M3 (Homo sapiens), sequence (P20309 whole entry, looked up): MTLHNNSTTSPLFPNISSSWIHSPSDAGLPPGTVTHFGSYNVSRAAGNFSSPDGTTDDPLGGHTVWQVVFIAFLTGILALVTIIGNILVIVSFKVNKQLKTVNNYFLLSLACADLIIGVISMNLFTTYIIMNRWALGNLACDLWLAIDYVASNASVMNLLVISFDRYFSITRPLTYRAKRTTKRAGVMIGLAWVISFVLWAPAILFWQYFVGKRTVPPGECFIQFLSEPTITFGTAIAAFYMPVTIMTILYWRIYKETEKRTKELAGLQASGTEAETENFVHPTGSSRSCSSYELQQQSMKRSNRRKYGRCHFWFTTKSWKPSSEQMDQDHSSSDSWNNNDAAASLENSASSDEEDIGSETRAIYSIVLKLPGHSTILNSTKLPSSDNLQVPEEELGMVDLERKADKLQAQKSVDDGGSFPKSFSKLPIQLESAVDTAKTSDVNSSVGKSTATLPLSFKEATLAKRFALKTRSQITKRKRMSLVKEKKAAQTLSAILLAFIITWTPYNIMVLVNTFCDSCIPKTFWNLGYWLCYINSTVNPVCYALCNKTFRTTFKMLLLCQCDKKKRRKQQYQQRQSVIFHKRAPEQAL
In test [2] the target is Beta-2 adrenergic receptor (Homo sapiens) (UniProt P07550). Put plainly: Binding affinity to beta2 receptor (unknown origin) at 10000 nM by radioligand displacement assay relative to control.
Beta-2 adrenergic receptor (Homo sapiens), sequence (P07550 whole entry, looked up): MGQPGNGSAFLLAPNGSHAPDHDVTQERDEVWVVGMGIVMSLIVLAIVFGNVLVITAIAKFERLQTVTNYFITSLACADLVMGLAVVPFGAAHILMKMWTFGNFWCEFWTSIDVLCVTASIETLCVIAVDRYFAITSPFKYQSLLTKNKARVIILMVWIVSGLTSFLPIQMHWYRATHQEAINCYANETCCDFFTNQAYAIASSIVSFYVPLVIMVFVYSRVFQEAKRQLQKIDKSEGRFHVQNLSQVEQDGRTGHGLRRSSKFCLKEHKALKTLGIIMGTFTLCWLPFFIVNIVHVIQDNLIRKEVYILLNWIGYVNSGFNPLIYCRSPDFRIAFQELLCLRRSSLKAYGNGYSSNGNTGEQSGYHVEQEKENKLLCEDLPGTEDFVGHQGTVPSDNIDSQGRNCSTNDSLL
A further test has as its system T47D. The test can be described thus: Anticancer activity against human T47D cells assessed as cell growth inhibition. The format is functional, cell-based. Conditions: dose 1-100 µM, DDE = dose-dependent effect.
For the next test, the system named is PC-3M. The test can be described thus: Antiproliferative activity against human PC-3M cells expressing PTB/GFP fusion protein assessed as reduction of nucleolar volume at 1 to 30 uM measured after 24 hrs by Nucleolar-id Green Detection based confocal microscopic analysis. The format is functional, cell-based. Conditions: dose 1-30 µM, DDE = dose-dependent effect. A digest of the protocol:
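PC-3M cells grown in RPMI 1640 with 10% FBS and penicillin/streptomycin, trypsinized at 70% confluence, and seeded at 2×10^5 cells/mL overnight at 37 °C, 5% CO₂. Medium replaced with compound or 1% DMSO for 24 h. Nucleoli stained with Nucleolar-ID Green and nuclei with Hoechst 33342, then imaged by confocal microscopy. Bright green objects in three images per condition normalized to nuclei count; vehicle set to 100.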

The target of a further test is Histamine H1 receptor (Homo sapiens, UniProt P35367). The test can be described thus: Binding affinity to H1 receptor (unknown origin) by radioligand displacement assay.
Histamine H1 receptor, sequence (P35367 whole entry): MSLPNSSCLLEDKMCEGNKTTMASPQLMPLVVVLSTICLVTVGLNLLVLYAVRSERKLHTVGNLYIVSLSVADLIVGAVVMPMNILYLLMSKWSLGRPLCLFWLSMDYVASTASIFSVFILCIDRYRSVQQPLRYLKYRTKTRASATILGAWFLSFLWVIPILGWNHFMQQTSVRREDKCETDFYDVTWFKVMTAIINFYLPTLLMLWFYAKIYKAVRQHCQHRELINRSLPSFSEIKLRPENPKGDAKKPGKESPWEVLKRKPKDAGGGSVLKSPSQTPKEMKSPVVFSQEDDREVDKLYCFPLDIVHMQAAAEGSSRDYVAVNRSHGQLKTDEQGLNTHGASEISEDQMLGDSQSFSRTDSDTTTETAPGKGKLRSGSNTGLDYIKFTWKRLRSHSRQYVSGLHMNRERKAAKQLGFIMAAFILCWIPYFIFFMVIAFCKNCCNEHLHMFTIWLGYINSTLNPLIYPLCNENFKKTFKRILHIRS
In another test the test system is SK-MEL-28. Put plainly: Anticancer activity against human SK-MEL-28 cells assessed as cell growth inhibition. The format is functional, cell-based. Conditions: dose 1-100 µM, DDE = dose-dependent effect.
Test [3] addresses Kappa-type opioid receptor (Homo sapiens) (UniProt P41145). Put plainly: Binding affinity to KOR receptor (unknown origin) at 10000 nM by radioligand displacement assay relative to control.
For test [4], the target named is Delta-type opioid receptor (Homo sapiens) (UniProt P41143). Put plainly: Binding affinity to DOR receptor (unknown origin) at 10000 nM by radioligand displacement assay relative to control.
Delta-type opioid receptor (Homo sapiens), sequence (P41143 whole entry): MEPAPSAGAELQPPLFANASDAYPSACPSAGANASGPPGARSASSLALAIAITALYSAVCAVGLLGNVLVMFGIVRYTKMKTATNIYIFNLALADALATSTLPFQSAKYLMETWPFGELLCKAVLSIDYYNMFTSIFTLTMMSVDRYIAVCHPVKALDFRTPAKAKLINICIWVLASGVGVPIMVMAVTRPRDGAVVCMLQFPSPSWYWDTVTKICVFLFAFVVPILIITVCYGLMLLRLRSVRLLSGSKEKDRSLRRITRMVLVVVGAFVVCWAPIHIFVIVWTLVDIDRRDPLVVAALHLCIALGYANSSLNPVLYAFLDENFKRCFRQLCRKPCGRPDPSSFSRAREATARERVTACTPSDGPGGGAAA
Test [5] concerns the target Sodium-dependent dopamine transporter (Homo sapiens, UniProt Q01959). The test can be described thus: Binding affinity to DAT receptor (unknown origin) by radioligand displacement assay.
A further test deals with OVCAR-8. Put plainly: Anticancer activity against human OVCAR-8 cells assessed as cell growth inhibition. It counts as functional, cell-based. The settings on record: dose 1-100 µM, DDE = dose-dependent effect.

Sodium-dependent dopamine transporter, sequence (Q01959 whole entry): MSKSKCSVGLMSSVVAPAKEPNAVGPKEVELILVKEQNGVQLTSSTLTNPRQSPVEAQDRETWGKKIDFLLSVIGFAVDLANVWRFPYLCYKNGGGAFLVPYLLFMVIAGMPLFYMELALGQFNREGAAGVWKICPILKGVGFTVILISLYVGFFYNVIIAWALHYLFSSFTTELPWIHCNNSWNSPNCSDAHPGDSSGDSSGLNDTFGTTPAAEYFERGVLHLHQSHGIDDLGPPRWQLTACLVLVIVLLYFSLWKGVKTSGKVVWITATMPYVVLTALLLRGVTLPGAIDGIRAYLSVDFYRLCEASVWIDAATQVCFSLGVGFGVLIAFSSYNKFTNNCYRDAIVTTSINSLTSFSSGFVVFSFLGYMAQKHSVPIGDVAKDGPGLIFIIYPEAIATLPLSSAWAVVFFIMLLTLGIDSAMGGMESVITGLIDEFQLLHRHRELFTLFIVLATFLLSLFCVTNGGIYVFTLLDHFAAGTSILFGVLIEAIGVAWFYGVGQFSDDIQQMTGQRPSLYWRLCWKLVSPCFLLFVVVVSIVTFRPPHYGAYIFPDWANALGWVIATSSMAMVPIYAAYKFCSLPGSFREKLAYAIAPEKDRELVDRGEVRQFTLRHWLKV
Kappa-type opioid receptor (Homo sapiens), sequence (P41145 whole entry): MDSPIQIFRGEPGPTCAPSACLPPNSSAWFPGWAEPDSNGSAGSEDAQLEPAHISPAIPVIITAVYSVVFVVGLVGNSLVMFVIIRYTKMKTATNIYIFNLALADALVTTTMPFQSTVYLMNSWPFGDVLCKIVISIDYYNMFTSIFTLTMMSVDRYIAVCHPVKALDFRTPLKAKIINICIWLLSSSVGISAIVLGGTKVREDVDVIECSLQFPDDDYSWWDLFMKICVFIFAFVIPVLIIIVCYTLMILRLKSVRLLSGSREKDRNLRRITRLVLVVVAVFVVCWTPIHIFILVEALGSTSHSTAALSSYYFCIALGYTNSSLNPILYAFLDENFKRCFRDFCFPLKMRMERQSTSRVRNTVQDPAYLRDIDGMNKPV

Take `N=c1c2c(-c3ccccc3)c(-c3ccccc3)n(Cc3ccccc3)c2ncn1[C@H]1CC[C@H](O)CC1` [ML-246]: the Activity result was “Dde” with SF-295; “Dde” in the test on SK-MEL-2; “Dde” with EKVX; below 50% in test [1]; below 50% in test [2]; “Dde” in the test on T47D. In addition, the Activity result is “Dde” with PC-3M; “Dde” with SK-MEL-28; below 50% in test [3]; below 50% in test [4]; “Dde” in the test on OVCAR-8. Besides, the Ki (usually a dissociation constant, usually derived from enzyme kinetics or from competition with a known ligand) worked out at 3.56 µM on Histamine H1 receptor and 3.41 µM in test [5].

Source of the values: ChEMBL document CHEMBL5154945, “Discovery and Optimization of Pyrrolopyrimidine Derivatives as Selective Disruptors of the Perinucleolar Compartment, a Marker of Tumor Progression toward Metastasis” (J Med Chem, 2022).
